In ChEMBL document CHEMBL2176968, “Identification of less lipophilic riminophenazine derivatives for the treatment of drug-resistant tuberculosis” (J Med Chem, 2012):
Values after ≈ are worked out from the molar mass of the structure shown.

How the values were obtained:
[1] = Selectivity index, ratio of IC50 for african green monkey Vero cells to MIC for Mycobacterium tuberculosis H37Rv ATCC 27294; type: functional
[2] = system: Vero; experiment: Cytotoxicity against african green monkey Vero cells after 48 hrs by MTT assay; type: cell-based; details: Chlorocebus sabaeus
Procedure, shortened: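 Vero cells were exposed to compound. The IC50 was taken as the concentration inhibiting 50% of growth relative to an untreated control.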

[3] = system: Mycobacterium tuberculosis; experiment: Antimycobacterial activity against Mycobacterium tuberculosis H37Rv ATCC 27294 after 7 days by microplate Alamar blue assay; type: functional; details: H37Rv ATCC 27294, 168 h
Procedure, shortened: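 Run in 96-well plates against M. tuberculosis H37Rv using the Alamar Blue read-out. The MIC was taken as the lowest concentration giving >90% growth inhibition.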

[4] = system: Mus musculus; experiment: Acute toxicity in mouse assessed as survival at 500 mg/kg, po measured for 7 days; type: organism-based; set-up: dose 500 mg/kg, route oral; details: in vivo, 168 h
Procedure, shortened: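 Mice given one oral dose of 500 mg/kg, then observed for 7 days. The number of surviving mice was recorded.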

Compound | Selectivity Index [1] | IC50 [2] | MIC [3] | Activity [4]
Cc1ccc(Nc2cc3nc4ccccc4n(-c4ccc(C(F)(F)F)cc4)c-3c/c2=N\C2CCOCC2)cn1 | 1098 | 35.1 µg/mL (≈ 66.3 µM) | 0.032 µg/mL (≈ 0.0604 µM) | –
COC1CCC(/N=c2\cc3n(-c4ccc(C(F)(F)F)cc4)c4ccccc4nc-3cc2Nc2ccc(C)nc2)CC1 (configuration not stated) | 2089 | 33.4 µg/mL (≈ 60 µM) | 0.016 µg/mL (≈ 0.0287 µM) | –
COc1ncccc1Nc1cc2nc3ccccc3n(-c3ccc(Br)cc3)c-2c/c1=N\C(C)C | 1306 | > 64 µg/mL | 0.049 µg/mL (≈ 0.0953 µM) | –
COc1ncccc1Nc1cc2nc3ccccc3n(-c3ccc(Br)cc3)c-2c/c1=N\C1CCC(OC)CC1 (configuration not stated) | 2065 | > 64 µg/mL | 0.031 µg/mL (≈ 0.053 µM) | Non-toxic
Cc1ncccc1Nc1cc2nc3ccccc3n(-c3ccc(Br)cc3)c-2c/c1=N\C(C)C | 635 | 39.4 µg/mL (≈ 79 µM) | 0.062 µg/mL (≈ 0.124 µM) | –
COC1CCC(/N=c2\cc3n(-c4ccc(Br)cc4)c4ccccc4nc-3cc2Nc2cccnc2C)CC1 (configuration not stated) | 2788 | 41.8 µg/mL (≈ 73.6 µM) | 0.015 µg/mL (≈ 0.0264 µM) | Toxic
Cc1ccc(Nc2cc3nc4ccccc4n(-c4ccc(Br)cc4)c-3c/c2=N\C(C)C)cn1 | 64 | 3.12 µg/mL (≈ 6.26 µM) | 0.049 µg/mL (≈ 0.0983 µM) | –
Cc1ccc(Nc2cc3nc4ccccc4n(-c4ccc(Br)cc4)c-3c/c2=N\C2CCOCC2)cn1 | 493 | 21.7 µg/mL (≈ 40.2 µM) | 0.044 µg/mL (≈ 0.0814 µM) | –
COC1CCC(/N=c2\cc3n(-c4ccc(Br)cc4)c4ccccc4nc-3cc2Nc2ccc(C)nc2)CC1 (configuration not stated) | 409 | 39.7 µg/mL (≈ 69.8 µM) | 0.097 µg/mL (≈ 0.171 µM) | –
COc1ncccc1Nc1cc2nc3ccccc3n(-c3ccc(OC(F)(F)F)cc3)c-2c/c1=N\C(C)C | 2286 | > 64 µg/mL | 0.028 µg/mL (≈ 0.0539 µM) | –
COc1ncccc1Nc1cc2nc3ccccc3n(-c3ccc(OC(F)(F)F)cc3)c-2c/c1=N\C1CCOCC1 | 4000 | > 64 µg/mL | 0.016 µg/mL (≈ 0.0285 µM) | –
Fc1ccc(-n2c3c/c(=N\CCN4CCOCC4)c(Nc4cccnc4)cc-3nc3ccccc32)cc1 | 30 | 15.1 µg/mL (≈ 30.5 µM) | 0.5 µg/mL (≈ 1.01 µM) | –
FC(F)(F)Oc1ccc(-n2c3c/c(=N\C4CCOCC4)c(Nc4cccnc4)cc-3nc3ccccc32)cc1 | 2133 | > 64 µg/mL | 0.03 µg/mL (≈ 0.0564 µM) | –
COC1CCC(/N=c2\cc3n(-c4ccc(OC(F)(F)F)cc4)c4ccccc4nc-3cc2Nc2cccnc2)CC1 (configuration not stated) | 151 | 4.52 µg/mL (≈ 8.08 µM) | 0.03 µg/mL (≈ 0.0536 µM) | –
CN1CCC(/N=c2\cc3n(-c4ccc(OC(F)(F)F)cc4)c4ccccc4nc-3cc2Nc2cccnc2)CC1 | 18 | 4.48 µg/mL (≈ 8.23 µM) | 0.25 µg/mL (≈ 0.459 µM) | –
CC(C)CN1CCC(/N=c2\cc3n(-c4ccc(OC(F)(F)F)cc4)c4ccccc4nc-3cc2Nc2cccnc2)CC1 | 93 | 5.6 µg/mL (≈ 9.55 µM) | 0.06 µg/mL (≈ 0.102 µM) | –
FC(F)(F)Oc1ccc(-n2c3c/c(=N\CCN4CCOCC4)c(Nc4cccnc4)cc-3nc3ccccc32)cc1 | 129 | 16.1 µg/mL (≈ 28.8 µM) | 0.125 µg/mL (≈ 0.223 µM) | –
FC(F)(F)c1ccc(-n2c3c/c(=N\C4CCOCC4)c(Nc4cccnc4)cc-3nc3ccccc32)cc1 | 512 | > 64 µg/mL | 0.125 µg/mL (≈ 0.242 µM) | –
COC1CCC(/N=c2\cc3n(-c4ccc(C(F)(F)F)cc4)c4ccccc4nc-3cc2Nc2cccnc2)CC1 (configuration not stated) | 945 | 28.3 µg/mL (≈ 52.2 µM) | 0.03 µg/mL (≈ 0.0552 µM) | –
CN1CCC(/N=c2\cc3n(-c4ccc(C(F)(F)F)cc4)c4ccccc4nc-3cc2Nc2cccnc2)CC1 | 83 | 10.4 µg/mL (≈ 19.6 µM) | 0.125 µg/mL (≈ 0.236 µM) | –
CC(C)CN1CCC(/N=c2\cc3n(-c4ccc(C(F)(F)F)cc4)c4ccccc4nc-3cc2Nc2cccnc2)CC1 | 450 | 27 µg/mL (≈ 47.3 µM) | 0.06 µg/mL (≈ 0.105 µM) | –
FC(F)(F)c1ccc(-n2c3c/c(=N\CCN4CCOCC4)c(Nc4cccnc4)cc-3nc3ccccc32)cc1 | 159 | 19.9 µg/mL (≈ 36.5 µM) | 0.125 µg/mL (≈ 0.23 µM) | –
Brc1ccc(-n2c3c/c(=N\C4CCOCC4)c(Nc4cccnc4)cc-3nc3ccccc32)cc1 | 27 | 4.48 µg/mL (≈ 8.51 µM) | 0.163 µg/mL (≈ 0.31 µM) | –
COC1CCC(/N=c2\cc3n(-c4ccc(Br)cc4)c4ccccc4nc-3cc2Nc2cccnc2)CC1 (configuration not stated) | 30 | 1.88 µg/mL (≈ 3.39 µM) | 0.062 µg/mL (≈ 0.112 µM) | –
COc1ncccc1Nc1cc2nc3ccccc3n(-c3ccc(Cl)cc3)c-2c/c1=N\C(C)C | 2133 | > 64 µg/mL | 0.03 µg/mL (≈ 0.0638 µM) | –
Cc1ncccc1Nc1cc2nc3ccccc3n(-c3ccc(Cl)cc3)c-2c/c1=N\C(C)C | 1164 | > 64 µg/mL | 0.055 µg/mL (≈ 0.121 µM) | –
Cc1ncccc1Nc1cc2nc3ccccc3n(-c3ccc(Cl)cc3)c-2c/c1=N\C1CCOCC1 | 163 | 27.4 µg/mL (≈ 55.3 µM) | 0.168 µg/mL (≈ 0.339 µM) | –
Cc1ccc(Nc2cc3nc4ccccc4n(-c4ccc(Cl)cc4)c-3c/c2=N\C(C)C)cn1 | 118 | 7.09 µg/mL (≈ 15.6 µM) | 0.06 µg/mL (≈ 0.132 µM) | –

Compound | Selectivity Index [1] | IC50 [2] | MIC [3] | Activity [4]
Cc1ccc(Nc2cc3nc4ccccc4n(-c4ccc(Cl)cc4)c-3c/c2=N\C2CCOCC2)cn1 | 324 | 9.73 µg/mL (≈ 19.6 µM) | 0.03 µg/mL (≈ 0.0605 µM) | –
Clc1ccc(-n2c3c/c(=N\C4CCOCC4)c(Nc4cncc(Br)c4)cc-3nc3ccccc32)cc1 | 1778 | > 64 µg/mL | 0.036 µg/mL (≈ 0.0642 µM) | –
COC1CCC(/N=c2\cc3n(-c4ccc(Cl)cc4)c4ccccc4nc-3cc2Nc2cncc(Br)c2)CC1 (configuration not stated) | 1231 | > 64 µg/mL | 0.052 µg/mL (≈ 0.0883 µM) | –
COc1ncccc1Nc1cc2nc3ccccc3n(-c3ccc(F)cc3)c-2c/c1=N\C1CCOCC1 | 1641 | > 64 µg/mL | 0.039 µg/mL (≈ 0.0787 µM) | –
Cc1ncccc1Nc1cc2nc3ccccc3n(-c3ccc(F)cc3)c-2c/c1=N\C(C)C | 449 | 14.4 µg/mL (≈ 32.8 µM) | 0.032 µg/mL (≈ 0.0731 µM) | –
Cc1ccc(Nc2cc3nc4ccccc4n(-c4ccc(F)cc4)c-3c/c2=N\C(C)C)cn1 | 131 | 7.88 µg/mL (≈ 18 µM) | 0.06 µg/mL (≈ 0.137 µM) | –
Cc1ccc(Nc2cc3nc4ccccc4n(-c4ccc(F)cc4)c-3c/c2=N\C2CCOCC2)cn1 | 112 | 14 µg/mL (≈ 29.3 µM) | 0.125 µg/mL (≈ 0.261 µM) | –
COC1CCC(/N=c2\cc3n(-c4ccc(F)cc4)c4ccccc4nc-3cc2Nc2ccc(C)nc2)CC1 (configuration not stated) | 1067 | > 64 µg/mL | 0.06 µg/mL (≈ 0.118 µM) | –
Cc1ncccc1Nc1cc2nc3ccccc3n(-c3ccc(C(F)(F)F)cc3)c-2c/c1=N\C(C)C | 4571 | > 64 µg/mL | 0.014 µg/mL (≈ 0.0287 µM) | –
COC1CCC(/N=c2\cc3n(-c4ccc(C(F)(F)F)cc4)c4ccccc4nc-3cc2Nc2cccnc2C)CC1 (configuration not stated) | 5818 | > 64 µg/mL | 0.011 µg/mL (≈ 0.0197 µM) | –
Cc1ccc(Nc2cc3nc4ccccc4n(-c4ccc(C(F)(F)F)cc4)c-3c/c2=N\C(C)C)cn1 | 1147 | 34.4 µg/mL (≈ 70.6 µM) | 0.03 µg/mL (≈ 0.0615 µM) | –
CC(C)/N=c1\cc2n(-c3ccccc3)c3ccccc3nc-2cc1Nc1cccnc1 | 66 | 3.93 µg/mL (≈ 9.69 µM) | 0.06 µg/mL (≈ 0.148 µM) | –
Cc1ccc(-n2c3c/c(=N\C(C)C)c(Nc4cccnc4)cc-3nc3ccccc32)cc1 | 45 | 2.71 µg/mL (≈ 6.46 µM) | 0.06 µg/mL (≈ 0.143 µM) | –
CSc1ccc(-n2c3c/c(=N\C(C)C)c(Nc4cccnc4)cc-3nc3ccccc32)cc1 | 37 | 1.83 µg/mL (≈ 4.05 µM) | 0.05 µg/mL (≈ 0.111 µM) | –
CC(C)/N=c1\cc2n(-c3ccc(F)cc3)c3ccccc3nc-2cc1Nc1cccnc1 | 208 | 6.25 µg/mL (≈ 14.8 µM) | 0.03 µg/mL (≈ 0.0708 µM) | –
CC(C)/N=c1\cc2n(-c3ccc(C(F)(F)F)cc3)c3ccccc3nc-2cc1Nc1cccnc1 | 655 | 19.7 µg/mL (≈ 41.5 µM) | 0.03 µg/mL (≈ 0.0634 µM) | –
CC(C)/N=c1\cc2n(-c3ccc(OC(F)(F)F)cc3)c3ccccc3nc-2cc1Nc1cccnc1 | 164 | 4.93 µg/mL (≈ 10.1 µM) | 0.03 µg/mL (≈ 0.0613 µM) | –
CC(C)/N=c1\cc2n(-c3ccc(Br)cc3)c3ccccc3nc-2cc1Nc1cccnc1 | 115 | 2.3 µg/mL (≈ 4.75 µM) | 0.02 µg/mL (≈ 0.0413 µM) | –
Clc1ccc(-n2c3c/c(=N\C4CCOCC4)c(Nc4cccnc4)cc-3nc3ccccc32)cc1 | 83 | 2.5 µg/mL (≈ 5.19 µM) | 0.03 µg/mL (≈ 0.0622 µM) | –
COC1CCC(/N=c2\cc3n(-c4ccc(Cl)cc4)c4ccccc4nc-3cc2Nc2cccnc2)CC1 (configuration not stated) | 401 | 12 µg/mL (≈ 23.6 µM) | 0.03 µg/mL (≈ 0.0588 µM) | –
CN1CCC(/N=c2\cc3n(-c4ccc(Cl)cc4)c4ccccc4nc-3cc2Nc2cccnc2)CC1 | 45 | 5.58 µg/mL (≈ 11.3 µM) | 0.125 µg/mL (≈ 0.253 µM) | –
CC(C)CN1CCC(/N=c2\cc3n(-c4ccc(Cl)cc4)c4ccccc4nc-3cc2Nc2cccnc2)CC1 | 60 | 15.1 µg/mL (≈ 28 µM) | 0.25 µg/mL (≈ 0.465 µM) | –
Clc1ccc(-n2c3c/c(=N\CCN4CCOCC4)c(Nc4cccnc4)cc-3nc3ccccc32)cc1 | 16 | 4.02 µg/mL (≈ 7.87 µM) | 0.25 µg/mL (≈ 0.489 µM) | –
Fc1ccc(-n2c3c/c(=N\C4CCOCC4)c(Nc4cccnc4)cc-3nc3ccccc32)cc1 | 123 | 7.36 µg/mL (≈ 15.8 µM) | 0.06 µg/mL (≈ 0.129 µM) | –
COC1CCC(/N=c2\cc3n(-c4ccc(F)cc4)c4ccccc4nc-3cc2Nc2cccnc2)CC1 (configuration not stated) | 533 | > 64 µg/mL | 0.12 µg/mL (≈ 0.243 µM) | –
CN1CCC(/N=c2\cc3n(-c4ccc(F)cc4)c4ccccc4nc-3cc2Nc2cccnc2)CC1 | 26 | 6.44 µg/mL (≈ 13.5 µM) | 0.25 µg/mL (≈ 0.522 µM) | –
CC(C)CN1CCC(/N=c2\cc3n(-c4ccc(F)cc4)c4ccccc4nc-3cc2Nc2cccnc2)CC1 | 242 | 30.3 µg/mL (≈ 58.1 µM) | 0.125 µg/mL (≈ 0.24 µM) | –
